Assay results: ChEMBL document CHEMBL2417469, “Synthesis of novel analogs of 2-pyrazoline obtained from [(7-chloroquinolin-4-yl)amino]chalcones and hydrazine as potential antitumor and antimalarial agents” (Eur J Med Chem, 2013)

How the values were obtained:
Type in all cases: functional
[1] = tested on: MCF7; assay: Cytotoxicity against human MCF7 cells after 48 hrs by SRB assay; conditions: MCF7, 48 h
Procedure, shortened: (§1)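 NCI 60-cell-line screen. Cells preincubated 24 h at 37 °C, 5% CO2; time-zero plates TCA-fixed. Compounds dissolved in DMSO and tested at five concentrations (100, 10, 1.0, 0.1, 0.01 µM) for 48 h continuous exposure. Adherent cells fixed with cold TCA (10% final), then SRB stained; absorbance at 515 nm. GI50, TGI and LC50 calculated from growth relative to time-zero and untreated controls.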

[2] = tested on: SNB-19; assay: Cytotoxicity against human SNB19 cells after 48 hrs by SRB assay; conditions: SNB-19, 48 h
Procedure, shortened: (§2)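 NCI 60-cell screen. Cells grew 24 h (37 °C, 5% CO2) before compound was added. Compounds were in DMSO and diluted in medium with gentamicin, then tested at five levels (100, 10, 1.0, 0.1, 0.01 µM) with 48 h continuous exposure. Adherent cells were fixed with TCA (10% final) and stained with 0.4% SRB, absorbance read at 515 nm. A time-zero plate was included. LC50 is the concentration giving 50% loss of protein relative to time zero.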

[3] = tested on: SK-MEL-28; assay: Cytotoxicity against human SK-MEL-28 cells after 48 hrs by SRB assay; conditions: SK-MEL-28, 48 h; procedure, shortened: as §1
[4] = tested on: OVCAR-8; assay: Cytotoxicity against human OVCAR8 cells after 48 hrs by SRB assay; conditions: OVCAR-8, 48 h; procedure, shortened: as §1
[5] = tested on: KM12; assay: Cytotoxicity against human KM12 cells after 48 hrs by SRB assay; conditions: KM12, 48 h; procedure, shortened: as §1
[6] = tested on: 786-0; assay: Cytotoxicity against human 786-0 cells after 48 hrs by SRB assay; conditions: 786-0, 48 h; procedure, shortened: as §1
[7] = tested on: SK-OV-3; assay: Cytotoxicity against human SKOV3 cells after 48 hrs by SRB assay; conditions: SK-OV-3, 48 h; procedure, shortened: as §1
[8] = tested on: HOP-92; assay: Cytotoxicity against human HOP92 cells after 48 hrs by SRB assay; conditions: HOP-92, 48 h; procedure, shortened: as §1
[9] = tested on: LOX IMVI; assay: Cytotoxicity against human LOXIMVI cells after 48 hrs by SRB assay; procedure, shortened: as §1
[10] = tested on: HT-29; assay: Cytotoxicity against human HT-29 cells after 48 hrs by SRB assay; conditions: HT-29, 48 h; procedure, shortened: as §1
[11] = tested on: RXF 393; assay: Cytotoxicity against human RXF393 cells after 48 hrs by SRB assay; conditions: RXF 393, 48 h; procedure, shortened: as §1
[12] = tested on: U-251; assay: Cytotoxicity against human U251 cells after 48 hrs by SRB assay; conditions: U-251, 48 h; procedure, shortened: as §2
[13] = tested on: A549; assay: Cytotoxicity against human A549/ATCC cells after 48 hrs by SRB assay; conditions: A549, 48 h; procedure, shortened: as §1
[14] = tested on: HCC 2998; assay: Cytotoxicity against human HCC2998 cells after 48 hrs by SRB assay; conditions: HCC 2998, 48 h; procedure, shortened: as §1
[15] = tested on: SR; assay: Cytotoxicity against human SR cells after 48 hrs by SRB assay; procedure, shortened: as §2
[16] = tested on: OVCAR-4; assay: Cytotoxicity against human OVCAR4 cells after 48 hrs by SRB assay; conditions: OVCAR-4, 48 h; procedure, shortened: as §1
[17] = tested on: DU-145; assay: Cytotoxicity against human DU145 cells after 48 hrs by SRB assay; conditions: DU-145, 48 h; procedure, shortened: as §1
[18] = tested on: UO-31; assay: Cytotoxicity against human UO31 cells after 48 hrs by SRB assay; conditions: UO-31, 48 h; procedure, shortened: as §2
[19] = tested on: MDA-MB-468; assay: Cytotoxicity against human MDA-MB-468 cells after 48 hrs by SRB assay; conditions: MDA-MB-468, 48 h; procedure, shortened: as §1
[20] = tested on: A498; assay: Cytotoxicity against human A498 cells after 48 hrs by SRB assay; conditions: A498, 48 h; procedure, shortened: as §1
[21] = tested on: M14; assay: Cytotoxicity against human M14 cells after 48 hrs by SRB assay; conditions: M14, 48 h; procedure, shortened: as §1
[22] = tested on: IGROV-1; assay: Cytotoxicity against human IGROV1 cells after 48 hrs by SRB assay; conditions: IGROV-1, 48 h; procedure, shortened: as §1
[23] = tested on: SK-MEL-2; assay: Cytotoxicity against human SK-MEL-2 cells after 48 hrs by SRB assay; conditions: SK-MEL-2, 48 h; procedure, shortened: as §1
[24] = tested on: SF-539; assay: Cytotoxicity against human SF539 cells after 48 hrs by SRB assay; conditions: SF-539, 48 h; procedure, shortened: as §1
[25] = tested on: NCI-H226; assay: Cytotoxicity against human NCI-H226 cells after 48 hrs by SRB assay; conditions: NCI-H226, 48 h; procedure, shortened: as §1
[26] = tested on: UACC-62; assay: Cytotoxicity against human UACC62 cells after 48 hrs by SRB assay; conditions: UACC-62, 48 h; procedure, shortened: as §2
[27] = tested on: CCRF-CEM; assay: Cytotoxicity against human CCRF-CEM cells after 48 hrs by SRB assay; procedure, shortened: as §1
[28] = tested on: HCT-116; assay: Cytotoxicity against human HCT116 cells after 48 hrs by SRB assay; conditions: HCT-116, 48 h; procedure, shortened: as §1
[29] = tested on: CAKI-1; assay: Cytotoxicity against human Caki1 cells after 48 hrs by SRB assay; conditions: CAKI-1, 48 h; procedure, shortened: as §1
[30] = tested on: Malme-3M; assay: Cytotoxicity against human MALME-3M cells after 48 hrs by SRB assay; procedure, shortened: as §1
[31] = tested on: MDA-MB-231; assay: Cytotoxicity against human MDA-MB-231 cells after 48 hrs by SRB assay; conditions: MDA-MB-231, 48 h; procedure, shortened: as §1
[32] = tested on: HCT-15; assay: Cytotoxicity against human HCT15 cells after 48 hrs by SRB assay; conditions: HCT-15, 48 h; procedure, shortened: as §1
[33] = tested on: Hs-578T; assay: Cytotoxicity against human Hs578T cells after 48 hrs by SRB assay; procedure, shortened: as §1
[34] = tested on: SF-268; assay: Cytotoxicity against human SF268 cells after 48 hrs by SRB assay; conditions: SF-268, 48 h; procedure, shortened: as §1
[35] = tested on: MDA-MB-435; assay: Cytotoxicity against human MDA-MB-435 cells after 48 hrs by SRB assay; conditions: MDA-MB-435, 48 h; procedure, shortened: as §1
[36] = read-out: LC50 (the source's name)

Q: For `O=CN1N=C(c2cccc(Nc3ccnc4cc(Cl)ccc34)c2)CC1c1ccccc1` (stereo not given), which GI50 [1] is on record?
A: The GI50 was 340 nM.

Q: What about the CC50 [1, 36] of the same compound?
A: Its CC50 is > 100 µM.

Q: What about the GI50 [2] of the same compound?
A: Its GI50 is 600 nM.

Q: What about the LC50 [2] of the same compound?
A: The LC50 was > 100 µM.

Q: What about the GI50 [3] of the same compound?
A: Its GI50 is 760 nM.

Q: What about the CC50 [3, 36] of the same compound?
A: The CC50 was > 100 µM.

Q: And the GI50 [4]?
A: Its GI50 is 510 nM.

Q: What about the LC50 (50% net cell kill) [4] of the same compound?
A: Its LC50 (50% net cell kill) is 56 µM.

Q: And the GI50 [5]?
A: The GI50 was 290 nM.

Q: What about the LC50 (concentration killing 50% of cells) [5] of the same compound?
A: Its LC50 (concentration killing 50% of cells) is > 100 µM.

Q: And the GI50 [6]?
A: Its GI50 is 590 nM.

Q: And the LC50 [6]?
A: The LC50 was > 100 µM.

Q: And the GI50 [7]?
A: Its GI50 is 330 nM.

Q: What about the LC50 (concentration killing 50% of cells) [7] of the same compound?
A: The LC50 (concentration killing 50% of cells) was > 100 µM.

Q: And the GI50 [8]?
A: Its GI50 is 210 nM.

Q: What about the LC50 (concentration killing 50% of cells) [8] of the same compound?
A: Its LC50 (concentration killing 50% of cells) is > 100 µM.

Q: What about the GI50 [9] of the same compound?
A: The GI50 was 450 nM.

Q: What about the LC50 [9] of the same compound?
A: The LC50 was 4.23 µM.

Q: What about the GI50 [10] of the same compound?
A: Its GI50 is 320 nM.

Q: And the LC50 [10]?
A: The LC50 was 4.32 µM.

Q: What about the GI50 [11] of the same compound?
A: The GI50 was 390 nM.

Q: And the LC50 (concentration killing 50% of cells) [11]?
A: The LC50 (concentration killing 50% of cells) was > 100 µM.

Q: What about the GI50 [12] of the same compound?
A: Its GI50 is 370 nM.

Q: What about the CC50 [12, 36] of the same compound?
A: Its CC50 is 5.07 µM.

Q: And the GI50 [13]?
A: Its GI50 is 540 nM.

Q: And the CC50 [13, 36]?
A: Its CC50 is > 100 µM.

Q: What about the GI50 [14] of the same compound?
A: Its GI50 is 1220 nM.

Q: What about the LC50 [14] of the same compound?
A: Its LC50 is > 100 µM.

Q: What about the GI50 [15] of the same compound?
A: The GI50 was 200 nM.

Q: What about the LC50 [15] of the same compound?
A: The LC50 was > 100 µM.

Q: And the GI50 [16]?
A: Its GI50 is 560 nM.

Q: And the LC50 [16]?
A: The LC50 was > 100 µM.

Q: What about the GI50 [17] of the same compound?
A: The GI50 was 440 nM.

Q: What about the LC50 (concentration killing 50% of cells) [17] of the same compound?
A: The LC50 (concentration killing 50% of cells) was > 100 µM.

Q: And the GI50 [18]?
A: Its GI50 is 410 nM.

Q: What about the LC50 [18] of the same compound?
A: The LC50 was > 100 µM.

Q: And the GI50 [19]?
A: Its GI50 is 220 nM.

Q: What about the LC50 [19] of the same compound?
A: The LC50 was > 100 µM.

Q: What about the GI50 [20] of the same compound?
A: The GI50 was 230 nM.

Q: What about the CC50 [20, 36] of the same compound?
A: The CC50 was > 100 µM.

Q: And the GI50 [21]?
A: Its GI50 is 330 nM.

Q: And the CC50 [21, 36]?
A: The CC50 was > 100 µM.

Q: What about the GI50 [22] of the same compound?
A: Its GI50 is 820 nM.

Q: What about the LC50 (concentration killing 50% of cells relative to time zero) [22] of the same compound?
A: The LC50 (concentration killing 50% of cells relative to time zero) was > 100 µM.

Q: What about the GI50 [23] of the same compound?
A: The GI50 was 260 nM.

Q: And the LC50 [23]?
A: Its LC50 is > 100 µM.

Q: And the GI50 [24]?
A: Its GI50 is 310 nM.

Q: What about the CC50 [24, 36] of the same compound?
A: Its CC50 is 35.7 µM.

Q: What about the GI50 [25] of the same compound?
A: The GI50 was 6.91 µM.

Q: And the LC50 (50% lethal concentration) [25]?
A: Its LC50 (50% lethal concentration) is > 100 µM.

Q: And the GI50 [26]?
A: Its GI50 is 530 nM.

Q: And the CC50 [26, 36]?
A: The CC50 was > 100 µM.

Q: And the GI50 [27]?
A: Its GI50 is 370 nM.

Q: And the LC50 (concentration killing 50% of cells relative to time zero) [27]?
A: The LC50 (concentration killing 50% of cells relative to time zero) was > 100 µM.

Q: And the GI50 [28]?
A: Its GI50 is 390 nM.

Q: And the LC50 [28]?
A: Its LC50 is 4.75 µM.

Q: And the GI50 [29]?
A: The GI50 was 330 nM.

Q: What about the LC50 [29] of the same compound?
A: Its LC50 is 35.3 µM.

Q: What about the GI50 [30] of the same compound?
A: Its GI50 is 370 nM.

Q: And the LC50 [30]?
A: The LC50 was > 100 µM.

Q: What about the GI50 [31] of the same compound?
A: Its GI50 is 1150 nM.

Q: And the LC50 (concentration killing 50% of cells present at time zero) [31]?
A: The LC50 (concentration killing 50% of cells present at time zero) was > 100 µM.

Q: What about the GI50 [32] of the same compound?
A: The GI50 was 520 nM.

Q: And the LC50 (concentration killing 50% of cells relative to time zero) [32]?
A: Its LC50 (concentration killing 50% of cells relative to time zero) is > 100 µM.

Q: What about the GI50 [33] of the same compound?
A: The GI50 was 290 nM.

Q: And the LC50 (50% net cell kill) [33]?
A: The LC50 (50% net cell kill) was > 100 µM.

Q: And the GI50 [34]?
A: Its GI50 is 1040 nM.

Q: And the LC50 [34]?
A: Its LC50 is > 100 µM.

Q: And the GI50 [35]?
A: The GI50 was 130 nM.

Q: And the LC50 [35]?
A: Its LC50 is > 100 µM.
